Columns and labels:
[1] = Deprotonation equilibrium constant for compound was determined at pH<4; type: ADME
Summary of the method: (§1)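 pKa values were determined by potentiometric titration of the acridine ligand at 5 × 10^-4 M across pH 2-12. The distribution of nonprotonated, mono-, bi- and higher protonated species was estimated graphically from the titration curves.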

[2] = Deprotonation equilibrium constant for compound was determined; type: ADME; summary of the method: as §1

Row | pKa [1] | pKa [2] | Compound
1 | 4 | 9.8 | COc1ccc2nc3cc(Cl)ccc3c(NCCCNCCCNCCn3cnc4c(N)nc(N)nc43)c2c1
2 | – | 10 | COc1ccc2nc3cc(Cl)ccc3c(NCCCNCCCN)c2c1

— ChEMBL document CHEMBL1130185, “Search for DNA repair inhibitors: selective binding of nucleic bases-acridine conjugates to a DNA duplex containing an abasic site” (J Med Chem, 1997)
